hIAP inh: human IAP inhibition; P09923; AID 2544; 0.12% of 330,000 active; purified IAP, CDP-Star luminescence, 30 min; inhibition, % at 10 µM;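 active = inhibition reaching a set limit with compound at 10 µM in the primary screen, cut at about 35% in these data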;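 note: plate controls were DMSO wells with enzyme for no effect and no-enzyme buffer wells for full effect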
Target sequence (P09923 whole entry, looked up): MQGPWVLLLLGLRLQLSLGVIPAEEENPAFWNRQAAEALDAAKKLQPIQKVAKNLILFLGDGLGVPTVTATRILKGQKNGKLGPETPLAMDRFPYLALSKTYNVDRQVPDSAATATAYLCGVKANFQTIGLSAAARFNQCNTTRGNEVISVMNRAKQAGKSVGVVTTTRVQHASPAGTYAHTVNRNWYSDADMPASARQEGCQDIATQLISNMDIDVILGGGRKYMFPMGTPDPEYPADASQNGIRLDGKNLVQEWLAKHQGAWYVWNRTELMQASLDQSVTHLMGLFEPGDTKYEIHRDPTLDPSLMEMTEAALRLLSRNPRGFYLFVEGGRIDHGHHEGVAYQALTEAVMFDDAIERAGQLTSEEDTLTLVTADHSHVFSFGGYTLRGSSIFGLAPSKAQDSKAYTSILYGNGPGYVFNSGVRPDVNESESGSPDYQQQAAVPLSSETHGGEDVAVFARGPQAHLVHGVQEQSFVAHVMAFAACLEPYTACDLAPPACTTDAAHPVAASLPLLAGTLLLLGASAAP
bIAP inh: blocks bovine intestinal alkaline phosphatase activity. purified bovine IAP, CDP-star luminescence, 30 min. inhibition, % at 20 µM. 190,000 tested, under 10 active. AID 1019;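 active = over 50% inhibition of intestinal alkaline phosphatase at 20 µM in the single-dose screen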
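Assay system: bovine IAP enzyme; medium: DEA buffer 100 mM, pH 9.8, with MgCl2 1.0 mM, ZnCl2 0.02 mM; doses: 20 µM single dose; incubation: enzyme reaction for 30 min at room temperature; detection: CDP-star luminescence signal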
hIAP activ: human IAP activation; P09923; purified human IAP, CDP-Star luminescence, 30 min; stronger effect = higher value; 1 = vehicle-only enzyme, 0 = enzyme-free background; activation factor at 10 µM; 0.16% of 330,000 active;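 active = activation factor of the enzyme at least 2-fold when tested at 20 µM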
bIAP activator: increases bovine intestinal alkaline phosphatase activity; purified bovine IAP, CDP-star luminescence, 30 min; stronger effect = higher value; fold of DMSO-control signal, blank-subtracted; activation factor at 20 µM; 0.17% of 200,000 active; AID 1016;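 active = activation factor of 2 or more at 20 µM, a signal rise over negative controls twice the positive control's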
mIAP inh: mouse IAP inhibition; 0.2% of 330,000 active; inhibition, % at 10 µM; purified mouse IAP, CDP-Star luminescence, 30 min;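 active = inhibition of at least 40% at 10 µM in the primary screen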;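 note: plate controls were DMSO with enzyme for no effect and no enzyme wells for full effect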
mIAP activ: increases mouse intestinal alkaline phosphatase activity; muIAP, CDP-Star luminescence, 30 min; stronger effect = higher value; 1 = vehicle-only enzyme signal, 0 = enzyme-free wells; activation factor at 10 µM; 0.24% of 330,000 active; AID 2805;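 active = activation factor of at least 2 at 20 µM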
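System: Mouse IAP enzyme | Also added: CDP-Star substrate | Dosing: Compounds dispensed in DMSO | Schedule: 30 min enzyme-substrate-compound incubation at room temperature | Technique: Chemiluminescence readout | Control set: DMSO-only wells and no-enzyme negative control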
hIAP act confirm: human IAP activation confirmation | shares compounds with hIAP activ | purified IAP, CDP-Star luminescence, 30 min; stronger effect = lower value | activation (%Activity, negative = activation), % at 8.3 µM | 10% of 880 active;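 active = at least twofold enzyme activation in any of six single-dose repeats, which the averaged readout prints as negative percent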
An asterisk follows results filed as active; . = no result given. A selection: hits, their analogues and other compounds. The true share with any hit is near 0.79%.

SMILES | hIAP inh | bIAP inh | hIAP activ | bIAP activator | mIAP inh | mIAP activ | hIAP act confirm
CCOc1ccc(NC(=O)CN(C)C(=O)c2c(C)nn(-c3ccc(F)cc3)c2Cl)cc1OCC | 2 | . | 0.98 | . | -6 | 1.1 | .
CCC(C)(C)NC(=O)C(c1cccc(OC)c1)N(C(=O)c1ccn[nH]1)c1cccc(OC)c1 (stereo unspecified) | -60 | 27 | 1.6 | 0.7 | -16 | 1.2 | .
Cc1c(NC(=O)c2ccc(NC(=O)C3CC3)cc2)cccc1C(=O)O | -3 | . | 1 | . | 2 | 0.98 | .
COc1cccc(NC(=O)Nc2ccc(CC(=O)O)cc2)c1 | -1 | -4 | 1 | 1 | 8 | 0.92 | .
Cc1ccc(NC(=O)c2sc3ccccc3c2Cl)nc1 | -110 | 1 | 2.1* | 1 | 2 | 0.98 | -29
CCCn1c(N/N=C(C)\C=C\c2ccccc2)nc2c1c(=O)[nH]c(=O)n2C | -125 | -101 | 2.3* | 2* | -14 | 1.1 | -28
CSc1ncc(CO)n1Cc1ccccc1 | 10 | 1 | 0.9 | 1 | 8 | 0.92 | .
CCCCCC(=O)N/N=C/c1ccc([N+](=O)[O-])o1 | -20 | 8 | 1.2 | 0.9 | 23 | 0.77 | .
NS(=O)(=O)c1ccc(-c2ccc(/C=C3\C(=O)Nc4ccccc43)o2)cc1 | 16 | . | 0.84 | . | 11 | 0.89 | .
Cc1nn(-c2ccccc2)c2c1C(c1ccncc1)C(C#N)=C(N)O2 (stereo unspecified) | 38* | 4 | 0.62 | 1 | -3 | 1 | -2
Cc1ccc(C(C)(C)C)cc1S(=O)(=O)Nc1cccc(C(=O)N2CCN(c3ccccn3)CC2)c1 | 4 | . | 0.96 | . | 4 | 0.96 | .
CN(CC(=O)Nc1ccccc1Br)C(=O)CNC(=O)c1ccc(Oc2ccccc2)cc1 | 35* | . | 0.65 | . | 5 | 0.95 | -2
Cc1cccc(-n2cnc(C(=O)NNC(=S)Nc3ccc(Cl)cc3)c2)n1 | -102 | -18 | 2* | 1.2 | 15 | 0.85 | 1
Cc1cccc(NC(=O)CCc2ccc(C)o2)c1 | 37* | -3 | 0.63 | 1 | 1 | 0.99 | -26
Cc1cccc(SCc2noc(C(=O)NCC3CCCO3)c2C(=O)O)c1 (stereo unspecified) | 35* | -2 | 0.65 | 1 | 4 | 0.96 | -213*
c1ccc(-c2nnc(CN3CCC4(CC3)OCCO4)o2)cc1 | 41* | 7 | 0.59 | 0.9 | 4 | 0.96 | 30
CCCCCC(=O)Nc1ccc(Cl)cn1 | 70* | -2 | 0.3 | 1 | -21 | 1.2 | -33
CC(C)CC(=O)NC(=S)NNC(=O)c1ccc(NC(=O)C2CCCCC2)cc1 | -126 | -36 | 2.3* | 1.4 | -8 | 1.1 | 62
COc1ccccc1NC(=S)NCc1ccc(Cl)cc1 | 15 | . | 0.85 | . | -14 | 1.1 | .
N#C/C(=C\c1ccccc1)C(=O)NC(=O)Oc1ccccc1 | 38* | 5 | 0.62 | 0.9 | -3 | 1 | -6
COCC(=O)N1CCN(c2cccc(Cl)c2)CC1 | -2 | -15 | 1 | 1.2 | -5 | 1 | .
C=CCOC(=O)C1=C[C@@H](c2ccc(C(F)(F)F)cc2)C[C@@H](OCc2ccc(CO)cc2)O1 | -10 | . | 1.1 | . | 4 | 0.96 | .
COc1ccc(NC(=O)COC(=O)c2ccc(S(=O)(=O)N(C)c3ccccc3OC)cc2)c(OC)c1 | . | -8 | . | 1.1 | . | . | .
COc1ccc(C2=NN(C3=NN=C(N)Cc4ncnn43)C(O)(C(F)(F)F)C2)cc1 (stereo unspecified) | -160 | -72 | 2.6* | 1.7 | 14 | 0.86 | 42
Cc1cc(-n2c(SCC(=O)NCCC3=CCCCC3)nc3n[nH]c(C)c3c2=N)ccc1Cl | -106 | . | 2.1* | . | -21 | 1.2 | -29
Cc1cc(O)cc(=O)n1Cc1ccccc1 | 15 | . | 0.85 | . | -6 | 1.1 | .
COc1ccc(-c2cc(C(F)(F)F)n3nc(C(=O)N4CCN5CCCC5C4)cc3n2)cc1OC (stereo unspecified) | -3 | . | 1 | . | 5 | 0.95 | .
CCn1c(=O)c(C(=O)NNC(=O)c2ccc(Cl)cc2Cl)c(O)c2ccccc21 | -49 | . | 1.5 | . | 16 | 0.84 | .
Cn1cc(C(=O)NS(=O)(=O)Nc2ccc(Br)cc2)c2ccccc21 | 38* | . | 0.62 | . | 1 | 0.99 | -7
